Nine molecules from ChEMBL document CHEMBL4177626, “Synthesis and anti-HCV activity of a series of β-d-2'-deoxy-2'-dibromo nucleosides and their corresponding phosphoramidate prodrugs” (Bioorg Med Chem Lett, 2017) can be followed below.

pEC50: −log10 of the molar value. Calls of active or inactive are those of the source. No cut-off for these calls is given here.

The subject of one series is Norovirus. As to the kind of experiment: Antiviral activity against Norovirus up to 10 uM. Format: functional, organism-based.
The subject of the next series is Vero. As to the kind of experiment: (§1) Cytotoxicity against African green monkey Vero cells assessed as reduction in cell viability after 6 days by trypan blue exclusion assay. The note with it: chlorocebus sabaeus, vero, 144 h. Format: cell-based.
In series [1] the test system is unidentified influenza virus. The series is described as follows: Antiviral activity against Influenza virus up to 10 uM. Format: functional, organism-based.
For another series, the system named is Ebolavirus. As to the kind of experiment: Antiviral activity against Ebolavirus up to 10 uM. Format: functional.
The subject of a further series is Hepatitis C virus. As to the kind of experiment: Antiviral activity against HCV genotype 1b infected in human HuH7 cells assessed as inhibition of viral RNA replication after 5 days by RT-PCR method. The series is classed as functional, organism-based, Hepacivirus hominis. The settings on record: Huh-7, 120 h. The method, boiled down:
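Subgenomic HCV genotype 1b replicon in Huh-7 cells. Inhibition of replicon RNA replication was measured by extracting and amplifying HCV RNA. Cellular ribosomal RNA was extracted and amplified at the same time, as a parallel cytotoxicity read-out.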

In series [2] the test system is Respiratory syncytial virus. The series is described as follows: Antiviral activity against Respiratory syncytial virus up to 10 uM. Format: functional, organism-based.
Series [3] has as its system Human immunodeficiency virus. As to the kind of experiment: Antiviral activity against Human immunodeficiency virus up to 10 uM. Format: functional, organism-based.
The subject of a further series is West Nile virus. As to the kind of experiment: Antiviral activity against West Nile virus up to 10 uM. Format: functional, organism-based.
The subject of another series is PBMC. As to the kind of experiment: (§2) Cytotoxicity against human PBMC assessed as reduction in cell viability after 6 days by trypan blue exclusion assay. Format: cell-based. The settings on record: pbmc, 144 h.
Another series relates to Chikungunya virus. As to the kind of experiment: Antiviral activity against Chikungunya virus up to 10 uM. Format: functional, organism-based.
Another series deals with Huh-7. As to the kind of experiment: Cytotoxicity against human HuH7 cells assessed as reduction in cell viability by MTT assay. Format: cell-based.
The subject of a further series is CCRF-CEM. The series is described as follows: (§3) Cytotoxicity against human CEM cells assessed as reduction in cell viability after 6 days by trypan blue exclusion assay. The series is classed as cell-based. The settings on record: ccrf-cem, 144 h.
The test system of a further series is Dengue virus. The series is described as follows: Antiviral activity against Dengue virus up to 10 uM. The series is classed as functional, organism-based.
Series [4] can be described thus: as §1. Format: cell-based. The settings on record: chlorocebus sabaeus, Vero cells.
Series [5] can be described thus: as §2. The settings on record: PBMC. The series is classed as cell-based.
A short description of series [6]: as §3. Format: cell-based, CCRF-CEM. The note with it: CEM cells.

`Nc1ccn([C@@H]2O[C@H](CO)C(O)C2(Br)Br)c(=O)n1` (single isomer, unassigned): the result (in the series with Norovirus; in series [1]; with Ebolavirus; in series [2]; in series [3]; in the series on West Nile virus) was inactive. Further, the outcome with Chikungunya virus and in the series on Dengue virus was inactive. Also, the CC50 in the series on Vero was over 100 µM; with PBMC, over 100 µM; in the series on Huh-7 it was over 10 µM; in the series on CCRF-CEM, 82 µM. Also, the pEC50 in the series with Hepatitis C virus was under 5.00.
As for `CC(C)OC(=O)[C@H](C)N[P@](=O)(OC[C@H]1O[C@@H](n2cnc3c(N)ncnc32)C(Br)(Br)[C@@H]1O)Oc1ccccc1`, the outcome (in the series with Norovirus; in series [1]; in the series with Ebolavirus; in series [2]; in [3]; in the series with West Nile virus) was inactive. The outcome in the series with Chikungunya virus and with Dengue virus was inactive. The CC50 is 60 µM in the series with Vero, 57 µM in the series on PBMC, over 10 µM in the series with Huh-7 and 33 µM with CCRF-CEM. The negative-log EC50 (pEC50) in the series with Hepatitis C virus was under 5.00.
As to `CC(C)OC(=O)[C@H](C)N[P@](=O)(OC[C@H]1O[C@@H](n2ccc(N)nc2=O)C(Br)(Br)[C@@H]1O)Oc1ccccc1`, the outcome (in the series with Norovirus; in series [1]; in the series with Ebolavirus; in series [2]; in series [3]; in the series on West Nile virus) was inactive. Further, the outcome in the series on Chikungunya virus and in the series on Dengue virus was inactive. The CC50 in the series on Vero is over 100 µM; in the series on PBMC it was over 100 µM; with Huh-7, over 10 µM; in the series on CCRF-CEM, 73 µM. The pEC50 in the series with Hepatitis C virus is under 5.00. Besides, the EC90 in the series on Hepatitis C virus was over 10 µM.
For `CC(C)OC(=O)[C@H](C)N[P@](=O)(OC[C@H]1O[C@@H](n2ccc(=O)[nH]c2=O)C(Br)(Br)[C@@H]1O)Oc1ccccc1`, the result (in the series on Norovirus; in series [1]; in the series on Ebolavirus; in [2]; in [3]; in the series with West Nile virus) was inactive. The result with Chikungunya virus and with Dengue virus was inactive. Moreover, the half-maximal cytotoxic concentration (CC50) with Vero is over 100 µM; in the series on PBMC, over 100 µM; in the series with Huh-7, over 10 µM; in the series with CCRF-CEM, 95 µM. In the series with Hepatitis C virus, the negative-log EC50 (pEC50) is 5.82. Moreover, the EC90 in the series with Hepatitis C virus worked out at 2.7 µM.
With `Nc1nc2c(ncn2[C@@H]2O[C@H](CO)C(O)C2(Br)Br)c(=O)[nH]1` (single isomer, unassigned), the outcome (in the series on Norovirus; in series [1]; in the series with Ebolavirus; in series [2]; in series [3]; with West Nile virus) was inactive. The outcome in the series with Chikungunya virus and in the series on Dengue virus was inactive. In addition, the half-maximal cytotoxic concentration (CC50) is over 100 µM with Vero, over 100 µM with PBMC, over 10 µM with Huh-7 and over 100 µM in the series with CCRF-CEM. In addition, the pEC50 with Hepatitis C virus was under 5.00. Besides, the EC90 with Hepatitis C virus is over 10 µM.
Regarding `CC(C)OC(=O)[C@H](C)N[P@](=O)(OC[C@H]1O[C@@H](n2cnc3c(=O)[nH]c(N)nc32)C(Br)(Br)[C@@H]1O)Oc1ccccc1`, the result (in the series on Norovirus; in series [1]; in the series with Ebolavirus; in series [2]; in series [3]; in the series with West Nile virus) was inactive. For the same molecule, the result in the series with Chikungunya virus and with Dengue virus was inactive. Moreover, the CC50 in the series with Vero is over 100 µM; in the series on PBMC, over 100 µM; in the series with Huh-7 it was over 10 µM; with CCRF-CEM it was 34 µM. Further, the pEC50 in the series with Hepatitis C virus is under 5.00.
As for `CC(C)OC(=O)[C@H](C)N[P@](=O)(OC[C@H]1O[C@@H](n2ccc(=O)[nH]c2=O)[C@](C)(F)[C@@H]1O)Oc1ccccc1` [SOFOSBUVIR], the CC50 at 144 h in [4], in series [5] and in series [6] was over 100 µM in each case. In the series with Hepatitis C virus, the pEC50 is 6.70. For the same molecule, the EC90 in the series with Hepatitis C virus worked out at 0.5 µM. In the series on Huh-7, the CC50 is over 10 µM.
For `O=c1ccn([C@@H]2O[C@H](CO)C(O)C2(Br)Br)c(=O)[nH]1` (single isomer, unassigned), the result (in the series on Norovirus; in series [1]; in the series with Ebolavirus; in [2]; in [3]; with West Nile virus) was inactive. The result with Chikungunya virus and in the series with Dengue virus was inactive. The cytotoxic concentration (CC50) with Vero was over 100 µM; with PBMC, over 100 µM; in the series with Huh-7, over 33 µM; in the series on CCRF-CEM, over 100 µM. The pEC50 in the series with Hepatitis C virus was under 4.48. In the series on Hepatitis C virus, the EC90 was over 33 µM.
For the molecule `Nc1ncnc2c1ncn2[C@@H]1O[C@H](CO)C(O)C1(Br)Br` (single isomer, unassigned), the outcome (in the series with Norovirus; in series [1]; with Ebolavirus; in series [2]; in series [3]; in the series with West Nile virus) was inactive. Besides, the outcome in the series with Chikungunya virus and in the series with Dengue virus was inactive. The CC50 with Vero was over 100 µM; in the series on PBMC it was over 100 µM; in the series on Huh-7, over 10 µM; in the series on CCRF-CEM it was over 100 µM. The negative logarithm of the EC50 (pEC50) in the series on Hepatitis C virus is under 5.00. In the series with Hepatitis C virus, the EC90 was over 10 µM.
